# Hits are enriched below; roughly 2.6% of the tested compounds scored in any of these assays.
# PHOSPHO1 inh: blocks human PHOSPHO1 phosphatase activity; Q8TCT1; recombinant PHOSPHO1, absorbance phosphatase assay; inhibition, % at 13.3 µM; 290,000 tested, 1.1% active; AID 1565; in the data active = inhibition above about 60%
# Target sequence (Q8TCT1 whole entry, looked up): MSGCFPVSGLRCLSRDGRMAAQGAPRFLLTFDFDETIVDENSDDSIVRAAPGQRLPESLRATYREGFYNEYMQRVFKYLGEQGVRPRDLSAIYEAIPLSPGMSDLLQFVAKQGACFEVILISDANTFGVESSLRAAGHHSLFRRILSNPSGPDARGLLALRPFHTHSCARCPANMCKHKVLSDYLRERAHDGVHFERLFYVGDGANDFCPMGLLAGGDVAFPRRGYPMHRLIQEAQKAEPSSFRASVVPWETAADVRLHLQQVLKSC
# ARFGAP1 inhibitor: inhibits rat ARF GTPase activating protein 1. Q62848. Arfgap1-stimulated ARF1 GTP hydrolysis, GDP FP detection. inhibition, % at 16.5 µM. 360,000 tested, 0.26% active. AID 651572;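 active = inhibition above a per-plate limit, mean inhibition of low control wells plus 3 SD, cut at about 25% in these data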;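 note: 0% = DMSO wells with enzyme and 100% = wells lacking Arfgap1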
# Target sequence (Q62848 1-136 limits assumed): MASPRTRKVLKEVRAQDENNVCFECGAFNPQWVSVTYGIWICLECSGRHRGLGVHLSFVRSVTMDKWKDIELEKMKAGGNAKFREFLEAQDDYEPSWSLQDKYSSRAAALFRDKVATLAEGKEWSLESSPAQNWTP
#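 Replicates: Single well per compound | Assay system: Truncated rat Arfgap1 GAP domain | Control set: No-Arfgap1 wells (100%) versus DMSO full-reaction wells (0%) | Times: Enzyme reaction 120 min at 25 °C after 20 min preincubation | Reagent: Human ARF1(Δ1-17)-GTP substrate | Measured by: Tracer-displacement fluorescence polarization with EDTA stop, 620/688 nm | Measure: Percent inhibition of Arfgap1-stimulated GTP hydrolysis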
# Calb FLC: affects C. albicans growth with fluconazole. C. albicans CaCi-2 (fluconazole-resistant clinical isolate) + fluconazole, Alamar Blue growth, 48 h. growth inhibition, % (test concentration not listed). 300,000 tested, 0.57% active;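 active = growth inhibition above about 58% in most replicates, limit read from the data, passing the limit was not always enough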;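 note: all wells also contain fluconazole at 8 µg/ml as a sub-toxic cotreatment; 0% = median of DMSO wells and 100% = median of geldanamycin control wells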
# IMP-1 inh: inhibitors of Pseudomonas aeruginosa IMP-1 metallo-beta-lactamase. purified IMP-1, nitrocefin hydrolysis, epi-absorbance fluorescence. inhibition, % at 5.6 µM. 290,000 tested, 0.45% active. AID 1556;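 active = inhibition above the mean plus 3 SD of all compounds in the same screening run, cut at about 4.5% in these data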;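 note: 0% = IMP-1 with DMSO and 100% = DMSO wells lacking enzyme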
#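 assay system = purified recombinant IMP-1 metallo-beta-lactamase enzyme | schedule = 15 min preincubation plus 25 min reaction at 25 °C | signal = Epi-absorbance fluorescence, 480 nm excitation, 530 nm emission | read-out basis = percent inhibition from optical density relative to buffer-blank wells | controls = IMP-1 with DMSO as 0%, enzyme-free DMSO as 100%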
# VIM-2 inhibitor: blocks Pseudomonas aeruginosa VIM-2 metallo-beta-lactamase | inhibition, % at 5.6 µM | AID 1527 | purified VIM-2, nitrocefin hydrolysis, epi-absorbance fluorescence | 290,000 tested, 0.89% active;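 active = inhibition above the mean of all tested compounds plus 3 SD, cutoff set per screening run, cut at about 7.5% in these data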;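 note: red hydrolysis product quenches plate fluorescence so inhibitors raise well fluorescence; 0% = enzyme with DMSO and 100% = DMSO without enzyme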
# ASAP1 GAP inh: inhibitors of human ASAP1 ArfGAP activity; AID 624377; 360,000 tested, 0.19% active; ASAP1-stimulated ARF1 GTP hydrolysis, GDP FP detection; inhibition, % at 16.5 µM; in the data active = inhibition above about 25%;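 note: 0% = vehicle with enzyme and substrate and 100% = no enzyme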
# Numbers without * were called inactive; · = no result shown.
SMILES,PHOSPHO1 inh,ARFGAP1 inhibitor,Calb FLC,IMP-1 inh,VIM-2 inhibitor,ASAP1 GAP inh
CCOC(=O)c1c(NC(=O)CSc2ncn[nH]2)sc(C)c1C,3.6,9.0,4.2,-1.9,5.0,-2.4
Oc1c(Cl)cc(CN2CCOCC2)c2cccnc12,·,1.0,·,·,·,-4.8
CC(=O)N1N=C(c2ccncc2)OC12CCCCCC2,14.4,0.6,-23.7,-1.8,1.6,1.0
Cn1c(=O)[nH]c(=O)c2c1nc(N1CCCCC1)n2C/C=N/Nc1ccc(C(=O)O)cc1,64.5*,-1.2,4.1,-4.5,-0.1,2.8
Cc1ccc(C(=O)NC(=S)NNS(=O)(=O)c2ccccc2)cc1,62.4*,3.3,6.8,-2.8,-5.7,-1.7
COc1ccc(-c2[nH]ncc2CN2CCN(c3ccccn3)CC2)c(OC)c1,60.1*,6.6,-23.0,-0.6,-2.0,-6.9
S=c1[nH]nc(Cc2cccc3ccccc23)n1-c1ccccc1,94.5*,-0.8,1.7,-5.1,-6.5,16.6
COc1cnc(SC)nc1Nc1ccc(C#N)cc1,29.8,0.3,11.0,-2.9,9.1*,2.9
O=C(COc1ccc(Cl)cc1)NCc1nnc2c3ccccc3c(-c3ccccc3)nn12,1.1,2.1,61.9,-1.3,0.1,-2.0
O=C(N/N=C/c1ccc(-c2ccccc2[N+](=O)[O-])o1)c1cncc(Br)c1,8.6,6.7,-13.2,1.0,-3.4,2.7
O=C(Nc1ccccc1N1CCOCC1)c1cccnc1Cl,4.4,-0.1,-11.7,47.2*,1.4,4.9
COc1ccccc1Cc1c(-c2ccc(F)cc2)nc2ccc(Cl)cn12,·,4.5,·,·,·,12.4
COC(=O)N1C[C@H](O)[C@H](O)C[C@@H]1c1ccccc1Br,·,10.0,·,·,·,5.4
Cc1cccc(N=Nc2c(C)[nH]n(C(N)=S)c2=O)c1C,43.6,4.0,105.4*,-4.4,-2.6,5.9
O=C(O)c1ccccc1C(=O)NCCc1c(C(=O)O)[nH]c2ccc(Cl)cc12,21.9,-5.8,-11.5,-3.4,10.1*,-8.6
Cc1ccc(Nc2cc(C)nn2-c2nc(C)cc(=O)[nH]2)cc1,28.4,·,79.9*,-2.5,1.5,·
S=C(SCc1cc(Cl)cc2c1OCOC2)N1CCSCC1,·,-3.3,·,·,·,1.1
CCN(CC(=O)Nc1cccc(C#N)c1)CC(=O)Nc1cccc(OC)c1,62.9*,-0.6,-6.9,0.3,0.6,12.8
OC(c1ccco1)c1nc(-c2cccs2)cs1 (configuration not stated),·,1.0,·,·,·,6.7
COc1ccc(-n2cnnc2SCC(=O)N2CCN(c3ccccc3)CC2)cc1,92.7*,1.9,-17.8,-5.3,-1.6,-3.0
O=C(COc1ccc2c3c(c(=O)oc2c1)CCCC3)NCCCN1CCOCC1,23.9,-12.5,2.9,-0.7,10.9*,-1.0
CCN(CC)c1ccc(NC(=O)COC(=O)CCC(=O)c2ccc(F)cc2)cc1,85.0*,9.7,0.8,-4.4,-3.0,-0.9
CN(C)c1ccc(NC(=O)c2ccc3nsnc3c2)cc1,74.4*,-12.0,44.0,0.3,2.1,3.8
O=C(O)c1cc(Cl)ccc1-c1ccc(/C=C/c2cc(C(F)(F)F)[nH]c(=O)n2)o1,32.8,-15.5,10.4,3.3,1.9,-3.4
CCN(CC)C(=O)Cn1c(=O)n(-c2ccccc2)c(=O)c2c3c(sc21)CCC3,12.8,2.6,112.5*,0.8,3.3,16.5
COc1ccc2c(CC(=O)OCC(=O)c3ccc(F)cc3)coc2c1,-11.0,7.4,·,5.3*,-1.9,10.0
COc1cc(-c2n[nH]c(=S)n2-c2ccc(Br)cc2)cc(OC)c1OC,35.7,-5.0,6.3,0.3,-2.6,-0.4
COc1ccccc1/C=C/C=N/n1c(-c2ccccc2)n[nH]c1=S,98.6*,1.9,-0.5,-1.9,-0.3,-3.6
O=C(Oc1ccc(-c2cnc3ccccc3n2)cc1)c1cc([N+](=O)[O-])ccc1Cl,23.6,-2.0,-0.8,-0.1,0.0,-5.6
